Measurements from different studies.
Protocols differ between the studies behind these lines.
Target: Mitogen-activated protein kinase kinase kinase 10 (MAP3K10, Homo sapiens, UniProt Q02779)

With `CC(C)(C)c1nc(-c2cccc(NS(=O)(=O)c3c(F)cccc3F)c2F)c(-c2ccnc(N)n2)s1` the remaining activity was 91% (enzyme activity; inhibitor; radiometric; 1 µM).
`O=C1NC(c2ccccn2)Sc2ccccc21` (stereo not drawn) gave a remaining binding of 94% (cell-free assay; competition with immobilised ligand; 1 µM).
`O=C1Nc2ccc(Cl)cc2C1=Cc1cc(Cl)c(O)c(Cl)c1` gave a remaining signal of 86.8% (cell-free assay; 0.5 µM).
The remaining activity of `CC(C)(O)[C@H]1CC[C@H](Nc2ccc3ncc(-c4cccc(C(F)(F)F)c4)n3n2)CC1` is reported as 85% (enzyme activity; inhibitor; 1 µM).
With `COc1cc(Cl)c(C(=O)N[C@@H](CN[C@H]2CC[C@@H](N)CC2)Cc2ccc(C#N)cc2)cc1-c1ccc(CN[C@H](C)c2ccc(C)cc2)o1` the remaining activity was 97% (enzyme activity; inhibitor; 1 µM).
With `CCCCNc1ncc2c(-c3ccc(F)cc3)nn(C[C@H]3CC[C@H](N)CC3)c2n1` the inhibition was 65.4% (target engagement in cells; inhibitor; chemoproteomics; 20 mM).
The inhibition of `CN1CC(Oc2cnc(C#N)cc2-c2ccn3nc(NC(=O)C4CC4)cc3c2)C1` is reported as 8% (enzyme activity; inhibitor; 1 µM).
`O=C1NC(=O)c2cc(Nc3ccc(F)cc3)c(Nc3ccc(F)cc3)cc21` gave a remaining signal of 90.6% (cell-free assay; 0.5 µM).
`COc1cccc2c(NCc3ccccc3)nc(-n3c(N)nc4ccccc43)nc12` has an inhibition of 17.4% (target engagement in cells; inhibitor; chemoproteomics; 20 mM).
For `CCCOc1ccc([C@@H]2[C@@H](C(=O)O)[C@H](c3ccc4c(c3)OCO4)CN2CC(=O)Nc2c(CC)cccc2CC)cc1`, the remaining binding was 100% (cell-free assay; competition with immobilised ligand; 1 µM).
`CCN(CC)CCNC(=O)c1c(C)[nH]c(/C=C2\C(=O)Nc3ccc(F)cc32)c1C` gave a remaining signal of 104% (cell-free assay; 0.5 µM).
`CC(C)(O)c1cncc(-c2nc3ccc(F)cc3n2C2CC2)c1` has a remaining binding of 100% (cell-free assay; competition with immobilised ligand; 1 µM).
For `Cc1ccc(C(=O)Nc2ccc(CN3CCN(C)CC3)c(C(F)(F)F)c2)cc1C#Cc1cnc2cccnn12`, the remaining activity was 69% (enzyme activity; inhibitor; 23.5 nM).
For `CCS(=O)(=O)c1cc2cc(C[C@](O)(CC(C)(C)c3ccc(F)cc3C(N)=O)C(F)(F)F)[nH]c2cn1`, the remaining binding was 100% (cell-free assay; competition with immobilised ligand; 1 µM).
The remaining signal of `N#CCCc1ccc2c(c1)-c1[nH]c3ccc([N+](=O)[O-])cc3c1CC(=O)N2` is reported as 30% (cell-free assay; 0.5 µM).
The activity vs control of `Cc1ccc(C(=O)NCc2ccsc2)cc1C#Cc1cn(C(C)C)c2ncnc(N)c12` is reported as 5% (enzyme activity; inhibitor; 1 µM).
With `C[C@H](NC(=O)c1cnc2n1[C@](C)(Cc1ccc(C#N)cc1)C(=O)N2c1cc(Cl)c(F)c(Cl)c1)C(=O)NC1(c2ccccn2)CC1` the remaining binding was 100% (cell-free assay; competition with immobilised ligand; 1 µM).
With `O=C(Nc1cnn(-c2csc(C(=O)NC3COC3)c2)c1)Nc1c(F)cccc1Cl` the remaining activity was 94.3% (enzyme activity; inhibitor; 5 µM).
